Activity calls are given as the source filed them.
Experiments:
[1] = Inhibition of L-type calcium channel
[2] = target: T1, Voltage-dependent T-type calcium channel subunit alpha-1G (Homo sapiens, UniProt O43497); test: Inhibition of T-type Cav3.1 channel
[3] = target: Voltage-dependent T-type calcium channel subunit alpha-1H (Homo sapiens, UniProt O95180); test: Inhibition of T-type Cav3.2 channel
[4] = target: Voltage-dependent T-type calcium channel subunit alpha-1I (Homo sapiens, UniProt Q9P0X4); test: Inhibition of T-type Cav3.3 channel
[5] = target: T1, Voltage-dependent T-type calcium channel subunit alpha-1G; test: Inhibition of T-type alpha1G channel expressed in HEK293 cells by whole-cell patch-clamp method; format: cell-based
Summary of the method: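 HEK293 cells stably expressing α1G (Cav3.1); whole-cell patch clamp. External solution in mM: 140 NaCl, 2 CaCl2, 10 Hepes, 10 glucose, pH 7.4.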

[6] = target: Voltage-dependent N-type calcium channel subunit alpha-1B (Homo sapiens) (UniProt Q00975); test: Inhibition of N-type Alpha-1B channel expressed in HEK293 cells by whole-cell patch-clamp method; format: cell-based; design: concentration or dose not given beside the values; conditions: concentration not given here
Sequence of Voltage-dependent N-type calcium channel subunit alpha-1B (Homo sapiens) (Q00975 whole entry, looked up): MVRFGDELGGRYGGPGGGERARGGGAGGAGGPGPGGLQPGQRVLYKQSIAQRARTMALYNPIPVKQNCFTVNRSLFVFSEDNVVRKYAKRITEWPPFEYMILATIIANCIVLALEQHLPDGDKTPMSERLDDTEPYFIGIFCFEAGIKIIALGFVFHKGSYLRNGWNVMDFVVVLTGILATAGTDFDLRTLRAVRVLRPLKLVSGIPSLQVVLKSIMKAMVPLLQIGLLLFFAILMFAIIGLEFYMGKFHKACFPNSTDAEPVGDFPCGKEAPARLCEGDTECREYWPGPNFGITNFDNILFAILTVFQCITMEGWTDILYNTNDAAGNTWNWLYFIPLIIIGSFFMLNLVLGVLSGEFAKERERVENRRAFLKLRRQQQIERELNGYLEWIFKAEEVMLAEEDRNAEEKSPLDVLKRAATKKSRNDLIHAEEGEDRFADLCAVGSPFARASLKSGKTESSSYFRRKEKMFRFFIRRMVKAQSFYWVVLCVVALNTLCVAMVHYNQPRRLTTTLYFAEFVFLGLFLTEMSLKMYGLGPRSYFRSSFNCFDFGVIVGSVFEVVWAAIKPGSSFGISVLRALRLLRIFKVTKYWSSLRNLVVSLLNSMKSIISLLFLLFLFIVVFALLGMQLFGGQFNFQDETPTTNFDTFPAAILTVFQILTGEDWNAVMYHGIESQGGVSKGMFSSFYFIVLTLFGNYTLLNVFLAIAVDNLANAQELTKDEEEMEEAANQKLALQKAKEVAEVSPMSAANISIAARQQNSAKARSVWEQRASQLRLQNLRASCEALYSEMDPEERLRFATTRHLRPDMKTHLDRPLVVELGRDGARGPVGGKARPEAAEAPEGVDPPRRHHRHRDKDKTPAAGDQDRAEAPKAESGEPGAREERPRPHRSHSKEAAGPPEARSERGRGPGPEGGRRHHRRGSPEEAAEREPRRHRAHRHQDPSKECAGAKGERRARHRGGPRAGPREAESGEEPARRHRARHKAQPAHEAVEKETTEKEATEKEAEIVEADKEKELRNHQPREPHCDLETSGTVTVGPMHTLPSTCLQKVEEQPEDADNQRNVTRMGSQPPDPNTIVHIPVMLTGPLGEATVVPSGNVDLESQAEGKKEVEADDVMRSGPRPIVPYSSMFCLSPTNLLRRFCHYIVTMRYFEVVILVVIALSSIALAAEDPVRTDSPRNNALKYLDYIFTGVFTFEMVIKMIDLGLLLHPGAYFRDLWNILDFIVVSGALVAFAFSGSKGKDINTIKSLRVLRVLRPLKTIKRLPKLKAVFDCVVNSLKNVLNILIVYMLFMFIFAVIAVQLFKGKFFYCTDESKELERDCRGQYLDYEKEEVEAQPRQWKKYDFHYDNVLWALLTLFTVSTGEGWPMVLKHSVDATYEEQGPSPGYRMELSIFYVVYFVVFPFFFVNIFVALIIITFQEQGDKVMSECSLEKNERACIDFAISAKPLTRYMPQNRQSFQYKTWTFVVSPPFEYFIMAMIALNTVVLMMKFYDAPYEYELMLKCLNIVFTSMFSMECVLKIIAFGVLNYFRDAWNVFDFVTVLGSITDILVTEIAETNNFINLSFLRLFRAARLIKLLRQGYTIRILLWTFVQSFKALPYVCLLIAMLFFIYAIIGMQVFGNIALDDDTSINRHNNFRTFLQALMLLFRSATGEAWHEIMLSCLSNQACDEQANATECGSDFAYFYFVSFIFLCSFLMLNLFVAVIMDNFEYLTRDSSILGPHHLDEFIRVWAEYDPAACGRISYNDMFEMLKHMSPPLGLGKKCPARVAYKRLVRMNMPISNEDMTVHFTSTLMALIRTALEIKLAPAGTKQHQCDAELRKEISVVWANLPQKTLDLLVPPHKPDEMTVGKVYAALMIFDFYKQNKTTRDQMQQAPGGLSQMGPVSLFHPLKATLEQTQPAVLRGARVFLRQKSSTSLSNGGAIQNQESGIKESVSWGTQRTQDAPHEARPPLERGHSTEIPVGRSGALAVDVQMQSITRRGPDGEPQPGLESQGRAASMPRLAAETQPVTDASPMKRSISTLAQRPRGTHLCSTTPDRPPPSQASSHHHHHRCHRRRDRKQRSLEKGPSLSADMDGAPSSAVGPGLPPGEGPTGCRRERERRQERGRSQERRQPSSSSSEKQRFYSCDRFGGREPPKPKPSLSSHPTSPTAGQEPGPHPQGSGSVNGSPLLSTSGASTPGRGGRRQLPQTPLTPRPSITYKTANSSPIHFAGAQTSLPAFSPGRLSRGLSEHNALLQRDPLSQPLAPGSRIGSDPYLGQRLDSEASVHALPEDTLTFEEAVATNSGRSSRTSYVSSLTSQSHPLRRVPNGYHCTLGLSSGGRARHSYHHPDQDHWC

[7] = Inhibition of T-type Cav3 channel
Summary of the method: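 Whole-cell patch clamp on HEK293 cells stably expressing Cav3.1 (α1G). External solution was 140 mM NaCl, 2 mM CaCl2, 10 mM Hepes and 10 mM glucose, pH 7.4. Currents were evoked every 15 s by a 50 ms depolarizing voltage step.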

Rattus norvegicus [8] = test: Analgesic activity against formalin-induced inflammatory pain in rat assessed as reduction of pain behavior time at 60 µg/ 10 ul, sc administered after 10 mins at 5 mins intervals (reference value: 47.05 +/- 8.53 seconds); format: functional
Rattus norvegicus [9] = test: Antinociceptive activity against von Frey hair mechanically stimulated neuropathic pain in rat assessed as withdrawal threshold at 60 mg/kg, ip administered 2 weeks after surgery; format: functional, organism-based; design: dose 60 mg/kg
Summary of the method: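 Tail nerve injury rats (unilateral caudal trunk transection between S1 and S2 under enflurane) received a baseline test 2 weeks post-injury. They were then dosed at 60 mg/kg ip in methyl pyrrolidone/Tween 80/saline (1:1:8). Tail withdrawal to von Frey filaments was retested at 1, 3, 5 and 24 h. Versus baseline by one-way repeated-measures ANOVA with Bonferroni t-test.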

Rattus norvegicus [10] = test: Analgesic activity against formalin-induced inflammatory pain in rat assessed as reduction of time spent on paw licking, shaking or biting at 60 ug, sc administered after 50 mins at 5 mins intervals; conditions: route subcutaneous
Rattus norvegicus [11] = test: Anti-warm allodynic activity in rat assessed as tail withdrawal latency at 60 mg/kg, ip measured within cut-off time of 15 seconds for up to 24 hrs; format: functional, organism-based; design: dose 60 mg/kg
Summary of the method: (§1)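 At 2 weeks, after a baseline test, 60 mg/kg was given ip in methyl pyrrolidone/Tween 80/saline (1:1:8). Tail withdrawal latency to 4 °C (cold) or 40 °C (warm) water immersion was read at 1, 3, 5 and 24 h, with a 15 s cut-off. Versus baseline by repeated-measures ANOVA with Bonferroni t-test.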

Rattus norvegicus [12] = test: Anti-cold allodynic activity in rat assessed as tail withdrawal latency at 60 mg/kg, ip measured within cut-off time of 15 seconds for up to 24 hrs; format: functional, organism-based; design: dose 60 mg/kg; summary of the method: as §1
[13] = target: Voltage-dependent N-type calcium channel subunit alpha-1B (Homo sapiens) (UniProt Q00975); test: Inhibition of N-type Alpha-1B channel expressed in HEK293 cells at 10 uM by whole-cell patch-clamp method; format: cell-based
Rattus norvegicus [14] = test: Analgesic activity against formalin-induced inflammatory pain in rat assessed as reduction of time spent on paw licking, shaking, biting at 60 ug, sc administered after 50 mins at 5 mins intervals(reference value: 334.21 +/- 51.10 seconds); conditions: route subcutaneous

T1 sequence (O43497 whole entry): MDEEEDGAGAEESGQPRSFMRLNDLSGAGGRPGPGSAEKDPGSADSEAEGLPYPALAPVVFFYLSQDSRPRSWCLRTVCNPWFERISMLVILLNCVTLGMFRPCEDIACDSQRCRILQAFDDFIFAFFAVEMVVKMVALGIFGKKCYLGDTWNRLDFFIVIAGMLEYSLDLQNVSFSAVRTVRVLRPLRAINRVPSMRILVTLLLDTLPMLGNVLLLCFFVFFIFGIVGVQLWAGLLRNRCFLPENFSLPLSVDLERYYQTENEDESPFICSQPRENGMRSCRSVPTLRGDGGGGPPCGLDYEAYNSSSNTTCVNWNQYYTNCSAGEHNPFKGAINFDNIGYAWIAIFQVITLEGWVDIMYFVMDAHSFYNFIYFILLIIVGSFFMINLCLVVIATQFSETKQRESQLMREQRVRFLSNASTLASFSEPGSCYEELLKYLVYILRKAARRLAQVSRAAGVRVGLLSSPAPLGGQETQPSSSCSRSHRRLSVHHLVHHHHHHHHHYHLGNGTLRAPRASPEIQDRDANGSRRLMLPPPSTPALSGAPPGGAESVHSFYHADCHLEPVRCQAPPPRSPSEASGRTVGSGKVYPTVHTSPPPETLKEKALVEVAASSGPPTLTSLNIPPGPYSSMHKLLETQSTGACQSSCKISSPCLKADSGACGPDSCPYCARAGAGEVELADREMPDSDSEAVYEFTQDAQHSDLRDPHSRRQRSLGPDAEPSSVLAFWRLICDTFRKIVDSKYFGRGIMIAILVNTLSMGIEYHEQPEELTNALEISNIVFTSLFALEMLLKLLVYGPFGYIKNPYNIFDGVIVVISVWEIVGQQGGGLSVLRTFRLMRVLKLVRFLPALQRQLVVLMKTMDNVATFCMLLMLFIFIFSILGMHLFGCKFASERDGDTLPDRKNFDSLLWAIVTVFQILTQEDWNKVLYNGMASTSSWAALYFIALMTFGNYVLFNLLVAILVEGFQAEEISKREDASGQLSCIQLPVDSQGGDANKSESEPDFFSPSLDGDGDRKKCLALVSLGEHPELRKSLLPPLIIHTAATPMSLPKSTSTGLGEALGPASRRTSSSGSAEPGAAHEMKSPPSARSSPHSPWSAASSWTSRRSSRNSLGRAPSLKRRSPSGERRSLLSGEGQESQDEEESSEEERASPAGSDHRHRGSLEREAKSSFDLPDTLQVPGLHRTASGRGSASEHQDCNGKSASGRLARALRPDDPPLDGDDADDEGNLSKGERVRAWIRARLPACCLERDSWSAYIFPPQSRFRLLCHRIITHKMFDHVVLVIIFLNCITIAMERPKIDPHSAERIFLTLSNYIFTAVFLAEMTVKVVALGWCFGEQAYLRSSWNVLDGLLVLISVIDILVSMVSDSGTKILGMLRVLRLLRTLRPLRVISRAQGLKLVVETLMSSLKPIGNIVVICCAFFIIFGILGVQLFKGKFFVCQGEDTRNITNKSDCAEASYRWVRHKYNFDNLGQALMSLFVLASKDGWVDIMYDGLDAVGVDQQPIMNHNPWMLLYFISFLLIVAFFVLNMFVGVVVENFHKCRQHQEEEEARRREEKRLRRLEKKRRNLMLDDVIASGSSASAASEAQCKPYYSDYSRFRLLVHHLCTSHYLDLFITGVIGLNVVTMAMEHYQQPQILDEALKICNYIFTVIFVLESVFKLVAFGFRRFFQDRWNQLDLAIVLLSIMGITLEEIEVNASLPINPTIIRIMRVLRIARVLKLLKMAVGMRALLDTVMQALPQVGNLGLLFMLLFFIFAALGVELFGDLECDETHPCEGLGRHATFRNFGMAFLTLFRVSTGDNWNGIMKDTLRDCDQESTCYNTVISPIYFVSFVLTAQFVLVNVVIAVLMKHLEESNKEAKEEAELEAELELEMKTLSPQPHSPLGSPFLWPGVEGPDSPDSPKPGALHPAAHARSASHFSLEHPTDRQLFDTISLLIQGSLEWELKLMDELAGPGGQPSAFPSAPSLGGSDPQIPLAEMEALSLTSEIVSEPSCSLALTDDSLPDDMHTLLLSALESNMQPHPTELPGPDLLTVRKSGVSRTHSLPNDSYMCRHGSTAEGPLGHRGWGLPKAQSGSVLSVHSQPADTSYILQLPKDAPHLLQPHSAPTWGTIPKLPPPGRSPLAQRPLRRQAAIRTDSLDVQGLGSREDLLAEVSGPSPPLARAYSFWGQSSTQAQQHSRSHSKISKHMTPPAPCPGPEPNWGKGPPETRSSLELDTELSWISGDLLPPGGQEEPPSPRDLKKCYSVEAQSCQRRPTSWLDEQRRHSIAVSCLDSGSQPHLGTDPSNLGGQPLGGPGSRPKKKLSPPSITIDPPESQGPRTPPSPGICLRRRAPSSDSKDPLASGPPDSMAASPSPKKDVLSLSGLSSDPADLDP

SMILES	IC50 [5] [µM]	inhibition [6] [%]	further results
COCC(=O)O[C@]1(CCN(C)CCCc2nc3ccccc3[nH]2)CCc2cc(F)ccc2[C@@H]1C(C)C [MIBEFRADIL]			IC50 [1]: 10 µM
Fc1ccc(C(c2ccc(F)cc2)N2CCN(C/C=C/c3ccccc3)CC2)cc1 [FLUNARIZINE]			Kd [2]: 0.53 µM; Kd [3]: 3.6 µM; Kd [4]: 0.84 µM
CCNCCCC(=O)N1CCN(C(c2ccccc2)c2ccc(Cl)cc2)CC1 (stereo not drawn)	0.42	20	
O=c1[nH]c2ccccc2n1C1CCN(CCCC(c2ccc(F)cc2)c2ccc(F)cc2)CC1			INH [7]: 40 nM
NCCCC(=O)N1CCN(C(c2ccccc2)c2ccc(Cl)cc2)CC1 (stereo not drawn)	3.71	10	Time (Rattus norvegicus [8]): 2.41 s; Activity (Rattus norvegicus [9]): Active; Time (Rattus norvegicus [10]): 62.57 s; Activity (Rattus norvegicus [11]): Active; Activity (Rattus norvegicus [12]): Active
COc1ccc(CNCCCC(=O)N2CCN(C(c3ccccc3)c3ccc(Cl)cc3)CC2)cc1 (stereo not drawn)	16.1	49.6	
CC(C)CNCCCC(=O)N1CCN(C(c2ccccc2)c2ccc(Cl)cc2)CC1 (stereo not drawn)	0.36	13.3	
O=C(CCCNCc1ccc([N+](=O)[O-])cc1)N1CCN(C(c2ccccc2)c2ccc(Cl)cc2)CC1 (stereo not drawn)	0.6	88.8	inhibition [13]: 80%
CN(C)c1ccc(CNCCCC(=O)N2CCN(C(c3ccccc3)c3ccc(Cl)cc3)CC2)cc1 (stereo not drawn)	2.32	10.8	
CCC(CC)CNCCCC(=O)N1CCN(C(c2ccccc2)c2ccc(Cl)cc2)CC1 (stereo not drawn)	1.54	16.8	
NCC1(CC(=O)O)CCCCC1			Activity (Rattus norvegicus [9]): Active; Activity (Rattus norvegicus [11]): Active; Activity (Rattus norvegicus [12]): Active
CC(C)c1ccc(CNCCCC(=O)N2CCN(C(c3ccccc3)c3ccc(Cl)cc3)CC2)cc1 (stereo not drawn)	0.28	80.2	inhibition [13]: 80%
O=C(CCCNCc1c(Cl)cccc1Cl)N1CCN(C(c2ccccc2)c2ccc(Cl)cc2)CC1 (stereo not drawn)	1.02	78.4	
O=C(CCCNCC1CCCCC1)N1CCN(C(c2ccccc2)c2ccc(Cl)cc2)CC1 (stereo not drawn)	0.19	84.9	Time (Rattus norvegicus [8]): 1.8 s; Activity (Rattus norvegicus [9]): inactive; Time (Rattus norvegicus [14]): 24.32 s; inhibition [13]: 80%; Activity (Rattus norvegicus [11]): Active; Activity (Rattus norvegicus [12]): Active
O=C(CCCNCc1ccccc1)N1CCN(C(c2ccccc2)c2ccc(Cl)cc2)CC1 (stereo not drawn)	1.67	69.8	

Reference: ChEMBL document CHEMBL1212879, “Synthesis and T-type calcium channel blocking activity of novel diphenylpiperazine compounds, and evaluation of in vivo analgesic activity” (Bioorg Med Chem, 2010)
